Consider 14 molecules from PubChem BioAssay.

Structures are written as SMILES. The source made the active and inactive calls.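 How the source made its calls, unless noted: active means GFP response above 150% of the DMSO level; inconclusive means fewer than 70 events counted for a yeast strain; inactive means the rest.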

A short description of experiment [1]: RPL19A-GFP modulators, yeast TOR pathway, confirmation, cell-based, S. cerevisiae, flow cytometry, cherry picks, mother/daughter gates (AID 2270;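 active means GFP response below 50% of the DMSO control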). The following applies: S. cerevisiae RPL19A-GFP strain, 3 h, at 10 µM, stronger effect = lower value, 100 = same GFP as DMSO wells. In general terms: A flow cytometer gives signals particle by particle.
Experiment [2] is described as follows: LAP4-GFP expression modulators in yeast, confirmation, cell-based, cherry picks, flow cytometry, mother/daughter gates (AID 2271;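 active means GFP response above 150% of the DMSO control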;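 further: ratio of sample to DMSO plate mean so 100% equals DMSO level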). As to conditions: S. cerevisiae LAP4-GFP strain, 3 h, at 10 µM, stronger effect = higher value, 100 means same as DMSO control. The procedure, abridged:
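Measured by: GFP by flow cytometry. Test system: GFP-fusion yeast strain. Input: yeast cells seeded at OD600 of 0.2. Timing: 30 °C, 3 h compound incubation, rotating. Buffer or medium: synthetic complete medium for yeast. Benchmarks: DMSO-only negative wells, rapamycin 400 ng/mL positive wells. Compound: 10 µM single dose.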

A short description of experiment [3]: modulators of MEP2-GFP levels in yeast, confirmation, S. cerevisiae, flow cytometry GFP, cherry picks (AID 2272;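 active means GFP response above 150% of the DMSO control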;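 further: ratio of well signal to plate DMSO mean so 100% equals DMSO level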). As to conditions: S. cerevisiae MEP2-GFP strain, 3 h, at 10 µM, stronger effect = higher value.
Experiment [4] can be described thus: AGP1-GFP expression modulators, hit retest, confirmation, cell-based, flow cytometry, S. cerevisiae, cherry picks (AID 2273).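 Further: median GFP channel fluorescence over the whole cell population gate.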 As to conditions: S. cerevisiae AGP1-GFP strain, 3 h, at 10 µM.
The nature of experiment [5]: modulators of CIT2-GFP expression in yeast, confirmation, S. cerevisiae, GFP fusion, cherry picks, mother/daughter gates (AID 2274). The following applies: S. cerevisiae CIT2-GFP strain, flow cytometry, 3 h, at 10 µM, stronger effect = higher value.
Where [6] appears, read: measured here: daughter cell gate.
Where [7] appears, read: measured here: mother cell gate.
[8] abbreviates: measured here: daughter cell gate response.
Where [9] appears, read: measured here: mother cell gate response.

`COc1ccccc1N=Nc1ccc(O)c2ncccc12`: the GFP response vs DMSO in experiment [1] is 104% (inactive); in experiment [1] (setting [6]), 101%; in experiment [1] (setting [7]), 101%; in experiment [3], 132% (inactive). Besides, the results for the GFP response relative to DMSO in experiment [2], in experiment [2] (setting [8]) and in experiment [2] (setting [9]) were 235% (active), 203% and 223%, respectively. In addition, the GFP response, % of DMSO was 115% (inactive) in experiment [4], 158% (active) in experiment [5], 126% in experiment [5] (setting [6]) and 161% in experiment [5] (setting [7]).
Turning to `Cc1ccc(NC(=S)N/N=C/c2c(C)[nH]c3ccccc23)cc1`, the GFP response vs DMSO is 97.4% (inactive) in experiment [1], 97% in experiment [1] (setting [6]), 97.9% in experiment [1] (setting [7]) and 104% (inactive) in experiment [3]. For the same molecule, the GFP response relative to DMSO in experiment [2] was 101% (inactive); in experiment [2] (setting [8]) it was 93.6%; in experiment [2] (setting [9]), 104%. In addition, the GFP response, % of DMSO in experiment [4] was 90.1% (inactive); in experiment [5], 104% (inactive); in experiment [5] (setting [6]), 108%; in experiment [5] (setting [7]), 100%.
With `CCn1c2ccccc2c2cc(/C=N/n3cn[nH]c3=S)ccc21`, the GFP response vs DMSO in experiment [1] is 93.6% (inactive); in experiment [1] (setting [6]), 91.6%; in experiment [1] (setting [7]), 93.3%; in experiment [3] it was 97.2% (inactive). In addition, the values for the GFP response relative to DMSO in experiment [2], in experiment [2] (setting [8]) and in experiment [2] (setting [9]) were 139% (inactive), 128% and 141%, respectively. The GFP response, % of DMSO is 94.3% (inactive) in experiment [4], 87.5% (inactive) in experiment [5], 86.9% in experiment [5] (setting [6]) and 84.8% in experiment [5] (setting [7]).
For the molecule `Cc1ccc(NC(=S)NCC23C=CC(O2)C2C(=O)N(c4ccc(C)cc4)C(=O)C23)cc1` (centres undefined), the GFP response vs DMSO in experiment [1] was 102% (inactive); in experiment [1] (setting [6]), 101%; in experiment [1] (setting [7]) it was 102%; in experiment [3] it was 104% (inactive). Moreover, the results for the GFP response relative to DMSO in experiment [2], in experiment [2] (setting [8]) and in experiment [2] (setting [9]) were 105% (inactive), 105% and 106%, respectively. Further, the GFP response, % of DMSO in experiment [4] was 98.9% (inactive); in experiment [5], 100% (inactive); in experiment [5] (setting [6]) it was 98.1%; in experiment [5] (setting [7]), 101%.
On to `COc1ccc(N2CCN(C(=O)C3CCCN(S(=O)(=O)c4ccc(C)cc4)C3)CC2)cc1` (centres undefined), for which the GFP response vs DMSO in experiment [1] was 95.2% (inactive); in experiment [1] (setting [6]) it was 97.4%; in experiment [1] (setting [7]), 93.4%; in experiment [3], 105% (inactive). Further, the GFP response relative to DMSO in experiment [2] is 103% (inactive); in experiment [2] (setting [8]), 104%; in experiment [2] (setting [9]), 104%. Further, the GFP response, % of DMSO was 97.3% (inactive) in experiment [4], 103% (inactive) in experiment [5], 97.4% in experiment [5] (setting [6]) and 105% in experiment [5] (setting [7]).
As to `Cc1ccc(C(=O)N/C(=C/c2ccco2)C(=O)N2CCOCC2)cc1`, the GFP response vs DMSO in experiment [1] is 103% (inactive); in experiment [1] (setting [6]), 100%; in experiment [1] (setting [7]) it was 104%; in experiment [3] it was 101% (inactive). Besides, the GFP response relative to DMSO is 105% (inactive) in experiment [2], 106% in experiment [2] (setting [8]) and 104% in experiment [2] (setting [9]). For the same molecule, the GFP response, % of DMSO is 102% (inactive) in experiment [4], 95.9% (inactive) in experiment [5], 97.4% in experiment [5] (setting [6]) and 95.6% in experiment [5] (setting [7]).
With `O=C(CS(=O)c1ccccc1[N+](=O)[O-])Oc1ccc(Br)cc1` (centres undefined), the GFP response vs DMSO in experiment [1] was 101% (inactive); in experiment [1] (setting [6]) it was 105%; in experiment [1] (setting [7]), 96.5%; in experiment [3], 101% (inactive). Besides, the GFP response relative to DMSO in experiment [2] is 168% (active); in experiment [2] (setting [8]), 167%; in experiment [2] (setting [9]), 164%. For the same molecule, the GFP response, % of DMSO in experiment [4] is 107% (inactive); in experiment [5], 98.6% (inactive); in experiment [5] (setting [6]) it was 105%; in experiment [5] (setting [7]) it was 91.5%.
`O=C(Nc1nnc(-c2ccccc2Cl)o1)c1ccc(S(=O)(=O)N2CCCCCC2)cc1`: the GFP response vs DMSO is 100% (inactive) in experiment [1], 98.6% in experiment [1] (setting [6]), 99.8% in experiment [1] (setting [7]) and 101% (inactive) in experiment [3]. The GFP response relative to DMSO in experiment [2] is 97% (inactive); in experiment [2] (setting [8]) it was 97.5%; in experiment [2] (setting [9]), 96.2%. Further, the GFP response, % of DMSO in experiment [4] was 95.1% (inactive); in experiment [5], 97.3% (inactive); in experiment [5] (setting [6]), 93.8%; in experiment [5] (setting [7]), 98.1%.
Consider `CN1CCN(CC(=O)N2CCn3c4c(c5cc(C6CCCCC6)ccc53)CCCC42)CC1` (centres undefined), for which the GFP response vs DMSO in experiment [1] is 90.7% (inactive); in experiment [1] (setting [6]), 86.4%; in experiment [1] (setting [7]), 92.7%; in experiment [3] it was 108% (inactive). The GFP response relative to DMSO was 116% (inactive) in experiment [2], 109% in experiment [2] (setting [8]) and 119% in experiment [2] (setting [9]). In addition, the GFP response, % of DMSO was 95.8% (inactive) in experiment [4], 90.7% (inactive) in experiment [5], 89% in experiment [5] (setting [6]) and 88.6% in experiment [5] (setting [7]).
As for `CCCc1[nH]nc2c1C(c1ccc(OC)cc1OC)C(C#N)=C(N)O2` (centres undefined), the GFP response vs DMSO in experiment [1] was 99.8% (inactive); in experiment [1] (setting [6]) it was 99.9%; in experiment [1] (setting [7]), 99.8%; in experiment [3], 105% (inactive). The GFP response relative to DMSO in experiment [2] is 92.8% (inactive); in experiment [2] (setting [8]) it was 91.2%; in experiment [2] (setting [9]), 95.1%. Besides, the GFP response, % of DMSO is 90.4% (inactive) in experiment [4], 94% (inactive) in experiment [5], 89.9% in experiment [5] (setting [6]) and 91.4% in experiment [5] (setting [7]).
On to `c1ccc(-c2n[nH]c3ccccc23)cc1`, for which the GFP response vs DMSO in experiment [1] was 98.4% (inactive); in experiment [1] (setting [6]) it was 97.1%; in experiment [1] (setting [7]) it was 97.6%; in experiment [3], 96.2% (inactive). Also, the GFP response relative to DMSO is 101% (inactive) in experiment [2], 101% in experiment [2] (setting [8]) and 98.3% in experiment [2] (setting [9]). The GFP response, % of DMSO in experiment [4] is 92.1% (inactive); in experiment [5] it was 96.9% (inactive); in experiment [5] (setting [6]) it was 97.2%; in experiment [5] (setting [7]), 97.3%.
Turning to `CC(=O)Nc1ccc(NC(=O)c2nc(S(=O)(=O)Cc3ccccc3)ncc2Cl)cc1`, the GFP response vs DMSO in experiment [1] is 98.5% (inactive); in experiment [1] (setting [6]) it was 99.8%; in experiment [1] (setting [7]), 96.9%; in experiment [3] it was 110% (inactive). The GFP response relative to DMSO in experiment [2] was 106% (inactive); in experiment [2] (setting [8]) it was 105%; in experiment [2] (setting [9]), 105%. The GFP response, % of DMSO was 96.8% (inactive) in experiment [4], 100% (inactive) in experiment [5], 101% in experiment [5] (setting [6]) and 99.3% in experiment [5] (setting [7]).
`COC(=O)Nc1c(-c2ccccc2)nc2ccccn12`: the GFP response vs DMSO is 99.4% (inactive) in experiment [1], 98.1% in experiment [1] (setting [6]), 98.9% in experiment [1] (setting [7]) and 98.3% (inactive) in experiment [3]. The GFP response relative to DMSO in experiment [2] is 107% (inactive); in experiment [2] (setting [8]), 106%; in experiment [2] (setting [9]) it was 105%. Also, the GFP response, % of DMSO was 93.7% (inactive) in experiment [4], 101% (inactive) in experiment [5], 99.1% in experiment [5] (setting [6]) and 101% in experiment [5] (setting [7]).
For the molecule `O=C(CSCc1cccc(Br)c1)N=Nc1c(O)[nH]c2ccccc12`, the GFP response vs DMSO was 76.9% (inactive) in experiment [1], 67.8% in experiment [1] (setting [6]), 73% in experiment [1] (setting [7]) and 124% (inactive) in experiment [3]. Moreover, the GFP response relative to DMSO is 126% (inactive) in experiment [2], 102% in experiment [2] (setting [8]) and 126% in experiment [2] (setting [9]). For the same molecule, the GFP response, % of DMSO in experiment [4] was 137% (inactive); in experiment [5], 130% (inactive); in experiment [5] (setting [6]), 110%; in experiment [5] (setting [7]), 129%.
